{"source": "paper PMC8599380", "about": "(European Journal of Drug Metabolism and Pharmacokinetics, 2021)", "key": {"[1]": {"test": "Population pharmacokinetic model", "format": "in vivo, human", "in_short": "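Patients dosed orally three or four times weekly; 28-day cycles of 3 weeks dosing then 7 days off. Plasma sampled pre-dose to 24 h on day 1, 5 and/or 19 (882 concentrations). FOCE-I estimation; lag-time and transit absorption models tested; exponential IIV; additive residual error on log data. Median-normalized power covariate models; forward P<0.05, backward P 0.01; bootstrap evaluation.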"}, "[2]": {"conditions": "cited from earlier work"}, "[3]": {"conditions": "cited from earlier work", "remark": "listed apart in the source"}, "[4]": {"conditions": "mouse plasma; cited from earlier work"}, "[5]": {"tested_on": "patients with hematologic and solid tumor malignancies", "conditions": "cited from earlier work"}, "[6]": {"conditions": "oral flat dose, preliminary phase 1 data"}}, "note": "Read-outs that look alike come from different tables or passages of the source."}
{"compound": "CC(C)[C@H](C(=O)Nc1ccc(C(=O)NO)cc1)c1ccccc1", "note": "[REC-2282]", "values": [{"measurement": "variability in dose-normalized AUC", "setting": "[1]; 55 patients, 20 mg to 80 mg", "result": 24.1, "unit": "%"}, {"measurement": "variability in dose-normalized Cmax", "setting": "[1]; 55 patients, 20 mg to 80 mg", "result": 29.6, "unit": "%"}, {"measurement": "dose proportionality of pharmacokinetics", "setting": "[1]; flat doses 20 mg to 80 mg", "result": "dose-proportional"}, {"measurement": "oral bioavailability", "setting": "[2]; mice, preclinical, ref unpublished data", "result": 26, "unit": "%"}, {"measurement": "dose recovered in urine", "setting": "[2]; mouse urine", "result": 1.4, "unit": "%"}, {"measurement": "dose recovered in urine", "setting": "[3]; rat urine", "result": 5, "unit": "%"}, {"measurement": "oral bioavailability", "setting": "[3]; rats, preclinical, ref unpublished data", "result": 100, "unit": "%"}, {"measurement": "bound to plasma proteins", "setting": "[4]", "result": 96, "unit": "%"}, {"measurement": "clinical response", "setting": "[5]; 27 patients enrolled", "result": "minimal response to progressive disease"}, {"measurement": "most common adverse event", "setting": "[5]; 27 patients enrolled", "result": "dose-dependent cytopenias"}, {"measurement": "observed dose-limiting toxicities", "setting": "[5]", "result": "grade 4 thrombocytopenia, febrile neutropenia and grade 3 neutropenia with infection and grade 4 psychosis"}, {"measurement": "coefficient of variation (CV) in apparent oral clearance among dose levels", "setting": "[5]; [6]", "result": "36 to 76", "unit": "%"}, {"measurement": "coefficient of variation (CV) in peak concentrations among dose levels", "setting": "[5]; [6]", "result": "24–66%"}, {"measurement": "median progression-free survival", "setting": "[5]; patients with NF2 and meningiomas", "result": 9.1, "unit": "months"}, {"measurement": "median progression-free survival", "setting": "[5]; solid tumors", "result": 3.6, "unit": "months"}]}
